Experiments:
A549 [1] = test: Induction of apoptosis in human A549 cells assessed as necrotic cells at 0.5 uM after 48 hrs by Annexin V-FITC/propidium iodide staining based flow cytometry (reference value: 0.135%); format: functional
In short: (§1)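 A549 seeded 4×10⁶ cells/well, dosed after 12 h with compound at various concentrations, harvested after 48 h. Resuspended in annexin-binding buffer, stained with Annexin V-FITC and propidium iodide for 15 min in the dark, analysed by flow cytometry; means of three separate experiments.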

A549 [2] = test: Induction of apoptosis in human A549 cells assessed as late apoptotic cells at 2 uM after 48 hrs by Annexin V-FITC/propidium iodide staining based flow cytometry (reference value: 0.637%); format: functional; in short: as §1
A549 [3] = test: Cell cycle arrest in human A549 cells assessed as accumulation of cells at S phase at 0.5 uM after 48 hrs by propidium iodide staining-based flow cytometry (reference value: 12.83%); format: functional
A549 [4] = test: Induction of apoptosis in human A549 cells assessed as necrotic cells at 1 uM after 48 hrs by Annexin V-FITC/propidium iodide staining based flow cytometry (reference value: 0.135%); format: functional; in short: as §1
SMMC-7721 [5] = test: Antiproliferative activity against human SMMC7721 cells assessed as growth inhibition at 8 uM after 72 hrs by CCK-8 assay relative to control; format: functional; settings: SMMC-7721, 72 h, read-out: GI
A549 [6] = test: Antitumor activity against human A549 cells xenografted in Balb/c nude mouse assessed as tumor growth inhibition at 25 mg/kg, ip administered twice per day for 21 days relative to control; format: functional; settings: 504 h, read-out: TGI
In short: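 Female BALB/c nude mice, 5–6 weeks, implanted s.c. in right axilla with 3×10⁶ A549 cells; randomized at ~95 mm³ tumor volume, 4 per group. Dosed ip 25 mg/kg twice daily for 21 days; vehicle controls got DMA & 5% Solutol HS-15 (5:95). Tumor size (V=length×width²/2) and body weight measured every 3 days; TGI from volume change relative to control.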

A549 [7] = test: Induction of apoptosis in human A549 cells assessed as early apoptotic cells at 1 uM after 48 hrs by Annexin V-FITC/propidium iodide staining based flow cytometry (reference value: 1.19%); format: functional; in short: as §1
A549 [8] = test: Cell cycle arrest in human A549 cells assessed as accumulation of cells at S phase at 1 uM after 48 hrs by propidium iodide staining-based flow cytometry (reference value: 12.83%); format: functional
A549 [9] = test: Antiproliferative activity against human A549 cells assessed as decrease in cell viability after 72 hrs by CCK-8 assay; format: functional, cell-based; settings: A549, 72 h
In short: (§2)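 Cells grown to 70–85% confluence (A375, A549, HCT116 in RPMI1640; HeLa, SMMC7721 in DMEM; 10% FBS, 37 °C, 5% CO2), seeded 4000/well, dosed after 12 h across a concentration range, incubated 72 h, then CCK-8 for 1 h; absorbance at 450 nm. IC50 as mean ± SD of three separate experiments.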

A549 [10] = test: Antiproliferative activity against human A549 cells assessed as growth inhibition at 2 uM after 72 hrs by CCK-8 assay relative to control; format: functional; settings: A549, 72 h, read-out: GI
Histone deacetylase 8 = target: T1, Histone deacetylase 8 (Homo sapiens, UniProt Q9BY41); test: Inhibition of recombinant human HDAC8 assessed as decrease in deacetylation of FLUOR DE LYS substrate preincubated for 10 mins followed by substrate addition and measured after 30 mins by fluorescence based assay
T1 sequence (Q9BY41 whole entry): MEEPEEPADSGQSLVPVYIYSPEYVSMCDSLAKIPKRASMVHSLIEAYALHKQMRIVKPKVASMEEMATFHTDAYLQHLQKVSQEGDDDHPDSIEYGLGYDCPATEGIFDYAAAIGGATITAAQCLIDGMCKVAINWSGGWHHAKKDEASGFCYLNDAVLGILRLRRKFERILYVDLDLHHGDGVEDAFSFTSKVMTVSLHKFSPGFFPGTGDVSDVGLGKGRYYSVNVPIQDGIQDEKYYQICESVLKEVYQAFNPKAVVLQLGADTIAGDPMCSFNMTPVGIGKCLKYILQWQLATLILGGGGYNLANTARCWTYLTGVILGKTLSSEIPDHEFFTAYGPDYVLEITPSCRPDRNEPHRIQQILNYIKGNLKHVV

A-375 [11] = test: Antiproliferative activity against human A375 cells assessed as growth inhibition at 8 uM after 72 hrs by CCK-8 assay relative to control; format: functional; settings: A-375, 72 h, read-out: GI
SMMC-7721 [12] = test: Antiproliferative activity against human SMMC7721 cells assessed as growth inhibition at 2 uM after 72 hrs by CCK-8 assay relative to control; format: functional; settings: SMMC-7721, 72 h, read-out: GI
A549 [13] = test: Cell cycle arrest in human A549 cells assessed as accumulation of cells at S phase at 2 uM after 48 hrs by propidium iodide staining-based flow cytometry (reference value: 12.83%); format: functional
[14] = Clearance in ICR mouse at 4 mg/kg, iv after 0.08 to 24 hrs by LC-MS/MS analysis; format: ADME, organism-based; settings: in vivo
In short: (§3)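 Male ICR mice (29.7~37.4 g), single iv dose 4 mg/kg in DMSO:40% SBE-β-CD 20:80 (v/v). Retro-orbital blood at 0.08–24 h into EDTA-K2 tubes; plasma protein-precipitated with acetonitrile containing internal standards, analysed by LC-MS/MS; n=3 per time point; noncompartmental analysis.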

A549 [15] = test: Induction of apoptosis in human A549 cells assessed as necrotic cells at 2 uM after 48 hrs by Annexin V-FITC/propidium iodide staining based flow cytometry (reference value: 0.135%); format: functional; in short: as §1
HeLa = test: Antiproliferative activity against human HeLa cells assessed as growth inhibition at 2 uM after 72 hrs by CCK-8 assay relative to control; format: functional; settings: read-out: GI
SMMC-7721 [16] = test: Antiproliferative activity against human SMMC7721 cells assessed as decrease in cell viability after 72 hrs by CCK-8 assay; format: functional, cell-based; settings: SMMC-7721, 72 h; in short: as §2
HCT-116 [17] = test: Antiproliferative activity against human HCT116 cells assessed as growth inhibition at 2 uM after 72 hrs by CCK-8 assay relative to control; format: functional; settings: HCT-116, 72 h, read-out: GI
[18] = Half life in ICR mouse at 4 mg/kg, iv after 0.08 to 24 hrs by LC-MS/MS analysis; format: ADME, organism-based; settings: in vivo; in short: as §3
Histone deacetylase = test: Inhibition of HDAC in human HeLa cell nuclear extract assessed as decrease in deacetylation of FLUOR DE LYS Green substrate preincubated for 10 mins followed by substrate addition and measured after 30 mins by fluorescence based assay; format: cell-free
[19] = AUC (0 to t) in ICR mouse at 4 mg/kg, iv after 0.08 to 24 hrs by LC-MS/MS analysis; format: ADME, organism-based; design: time upper 24 hr, dose 4 mg/kg, time lower 0.08 hr, route intravenous; settings: in vivo; in short: as §3
Histone deacetylase 2 = Histone deacetylase 2 (Homo sapiens, UniProt Q92769); test: Inhibition of recombinant human HDAC2 assessed as decrease in deacetylation of FLUOR DE LYS Green substrate preincubated for 10 mins followed by substrate addition and measured after 30 mins by fluorescence based assay
A-375 [20] = test: Antiproliferative activity against human A375 cells assessed as growth inhibition at 2 uM after 72 hrs by CCK-8 assay relative to control; format: functional; settings: A-375, 72 h, read-out: GI
HCT-116 [21] = test: Antiproliferative activity against human HCT116 cells assessed as decrease in cell viability after 72 hrs by CCK-8 assay; format: functional, cell-based; settings: HCT-116, 72 h; in short: as §2

Sequence of Histone deacetylase 2 (Q92769 whole entry): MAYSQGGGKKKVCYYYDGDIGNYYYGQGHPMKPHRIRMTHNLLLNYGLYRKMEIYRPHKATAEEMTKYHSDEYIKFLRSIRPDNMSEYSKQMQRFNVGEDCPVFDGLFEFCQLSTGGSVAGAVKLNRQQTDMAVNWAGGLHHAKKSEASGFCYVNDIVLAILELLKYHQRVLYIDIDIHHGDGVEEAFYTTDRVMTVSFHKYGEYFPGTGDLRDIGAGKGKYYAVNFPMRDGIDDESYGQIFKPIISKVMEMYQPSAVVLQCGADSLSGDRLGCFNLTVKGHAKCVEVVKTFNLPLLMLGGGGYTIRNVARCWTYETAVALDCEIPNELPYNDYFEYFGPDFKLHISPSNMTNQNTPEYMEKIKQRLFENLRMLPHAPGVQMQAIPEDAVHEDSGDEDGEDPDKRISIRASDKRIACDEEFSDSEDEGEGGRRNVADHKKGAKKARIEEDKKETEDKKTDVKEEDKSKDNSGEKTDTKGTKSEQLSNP

IC50 (A549 [9])	IC50 (Histone deacetylase 8)	clearance [14]	IC50 (SMMC-7721 [16])	half-life [18]	SMILES	Activity (A549 [1])	Activity (A549 [2])	Activity (A549 [3])	Activity (A549 [4])	inhibition of growth at 8 µM (SMMC-7721 [5])	inhibition in vivo at 25 mg/kg (A549 [6])	Activity (A549 [7])	Activity (A549 [8])	inhibition of growth at 2 µM (A549 [10])	inhibition of growth at 8 µM (A-375 [11])	inhibition of growth at 2 µM (SMMC-7721 [12])	Activity (A549 [13])	Activity (A549 [15])	inhibition of growth at 2 µM (HeLa)	inhibition of growth at 2 µM (HCT-116 [17])	other results
3040 nM	> 32 µM	76.3 mL/min/kg	1750 nM	155 min	CCc1ccc(SCc2ccc(C(=O)Nc3ccccc3N)cc2)cc1	1.14%	16.7%	12.56%	8.44%	82.9%	62.7%	6.52%	9.74%	53.6%	71.1%	25.7%	9.52%	13.2%	30.8%	40.7%	IC50 (Histone deacetylase): > 32 µM; AUC(0-t) [19]: 868 ng·h/mL; IC50 (Histone deacetylase 2): 144 nM; inhibition of growth at 2 µM (A-375 [20]): 19.6%; IC50 (HCT-116 [21]): 1740 nM
2570 nM	> 32 µM	90.1 mL/min/kg	2170 nM	134 min	COc1ccc(SCc2ccc(C(=O)Nc3ccccc3N)cc2)cc1	13.8%	26.6%	17.55%	1.5%	80.1%	57.9%	19.8%	20.63%	45.7%	81.8%	33.1%	12.64%	20.3%	35%	73.3%	IC50 (Histone deacetylase): > 32 µM; AUC(0-t) [19]: 737 ng·h/mL; IC50 (Histone deacetylase 2): 205 nM; inhibition of growth at 2 µM (A-375 [20]): 10.2%; IC50 (HCT-116 [21]): 1640 nM
